Experiments:
[1] = tested on: Enterobacter cloacae; test: Antibacterial activity against Enterobacter cloacae SR200030 assessed as reduction in bacterial growth by measuring minimum […] concentration incubated for 16 to 24 hrs by CLSI based two-fold serial dilution method; assay type: functional; settings: time 16-24 hrs
In short: (§1)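 Inhibitor twofold serially diluted in cation-adjusted Mueller Hinton broth containing ceftibuten 1 μg/mL. About 5 × 10⁴ cfu/well, 35 °C for 16−20 h. […] N = 1.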

[2] = tested on: Klebsiella pneumoniae; test: Antibacterial activity against Klebsiella pneumoniae SR200263 assessed as reduction in bacterial growth by measuring minimum […] concentration incubated for 16 to 20 hrs by CLSI based two-fold serial dilution method; settings: time 16-20 hrs
[3] = Inhibition of bacterial beta-lactamase KPC-2 using nitrocefin as substrate incubated for 20 mins; design: species or system Bacteria
In short: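 Nitrocefin hydrolysis read by absorbance. Enzyme titrated to give about 0.2 absorbance change over the no-enzyme control. Enzyme added to nitrocefin (final 50 μg/mL) plus inhibitor, no preincubation, read after 20 min at 35 °C. IC50 is 50% reduction of hydrolysis. N = 1.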

[4] = Half life in rat at 1 mg/kg,iv by LC/MS/MS analysis; assay type: ADME, organism-based; settings: in vivo
In short: (§2)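 After iv dosing, T1/2 taken as ln 2/kel, with kel from the slope of the log concentration–time profile. Plasma levels measured by LC/MS/MS with an external standard.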

[5] = tested on: Enterobacter cloacae; test: Antibacterial activity against Enterobacter cloacae SR100108 assessed as inhibition of bacterial growth incubated for 16 to 20 hrs by CLSI based two-fold serial dilution method
[6] = tested on: Escherichia coli; test: Antibacterial activity against Escherichia coli ATCC SR09613 assessed as inhibition of bacterial growth incubated for 16 to 20 hrs by CLSI based two-fold serial dilution method
[7] = tested on: Enterobacter cloacae; test: Antibacterial activity against Enterobacter cloacae SR100108 assessed as reduction in bacterial growth by measuring minimum […] concentration incubated for 16 to 20 hrs by CLSI based two-fold serial dilution method; settings: time 16-20 hrs
[8] = tested on: Klebsiella pneumoniae; test: Antibacterial activity against Klebsiella pneumoniae SR201325 assessed as reduction in bacterial growth by measuring minimum […] concentration incubated for 16 to 24 hrs by CLSI based two-fold serial dilution method; assay type: functional; settings: time 16-24 hrs; in short: as §1
[9] = AUC in dog at 5 mg/kg,iv by LC/MS/MS analysis; assay type: ADME, organism-based, Canis lupus familiaris; design: dose 5 mg/kg, route iv; settings: in vivo
In short: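 Plasma of the parent acid measured by LC/MS/MS (methanol precipitation, positive ESI, external standard); oral values follow prodrug dosing (rat fed, dog and monkey fasted). AUC from 0 h to last time point by linear trapezoid; F from oral AUC versus iv AUC of the parent. N = 2 (rat, dog), N = 3 (monkey, mouse).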

[10] = Total clearance in monkey at 5 mg/kg,iv by LC/MS/MS analysis; assay type: ADME, organism-based, Macaca mulatta; settings: rhesus monkey, in vivo
In short: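 Intravenous dosing (mouse 10, rat 1, dog 5, monkey 5 mg/kg); plasma quantified by LC/MS/MS after methanol precipitation with external standard; AUC by linear trapezoidal approximation; CLtot = dose/AUC.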

[11] = tested on: Klebsiella pneumoniae; test: Antibacterial activity against Klebsiella pneumoniae SR09603 assessed as inhibition of bacterial growth incubated for 16 to 20 hrs by CLSI based two-fold serial dilution method
[12] = tested on: Klebsiella pneumoniae; test: Antibacterial activity against Klebsiella pneumoniae SR09635 assessed as reduction in bacterial growth by measuring minimum […] concentration incubated for 16 to 20 hrs by CLSI based two-fold serial dilution method; settings: time 16-20 hrs
[13] = tested on: Klebsiella pneumoniae; test: Antibacterial activity against Klebsiella pneumoniae ATCC SR201218 assessed as reduction in bacterial growth by measuring minimum […] concentration incubated for 16 to 24 hrs by CLSI based two-fold serial dilution method; assay type: functional; settings: time 16-24 hrs
In short: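 MPC₁ by broth microdilution: twofold serial dilutions of inhibitor in cation-adjusted Mueller Hinton broth containing ceftibuten at 1 μg/mL. Inoculum about 5 × 10⁴ cfu/well final, set from OD625. Incubation at 35 °C for 16−20 h. […] N = 1.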

[14] = Half life in mouse at 10 mg/kg,iv by LC/MS/MS analysis; assay type: ADME, organism-based; settings: in vivo; in short: as §2
[15] = Inhibition of bacterial beta-lactamase CTX-M-15 using nitrocefin as substrate incubated for 20 mins; design: species or system Bacteria
[16] = tested on: Enterobacter cloacae; test: Antibacterial activity against Enterobacter cloacae SR200030 assessed as inhibition of bacterial growth incubated for 16 to 24 hrs by CLSI based two-fold serial dilution method; assay type: functional; settings: time 16-24 hrs
In short: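 CLSI broth microdilution in cation-adjusted Mueller Hinton broth, twofold serial dilutions, about 5 × 10⁴ cfu/well from OD625, 35 °C for 16−20 h. MIC is the lowest concentration with no visible growth.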

[17] = Total clearance in rat by LC-MS/MS analysis; assay type: ADME; settings: in vivo

IC50 [3]: 14 nM | half-life [4]: 12 min | MIC [5]: > 32 µg/mL | MIC [6]: 32 µg/mL | AUC [9]: 19400 ng·h/mL | clearance [10]: 6.15 mL/min/kg | MIC [11]: 32 µg/mL | half-life [14]: 24 min | IC50 [15]: 12 nM | MIC [16]: > 32 µg/mL | clearance [17]: 27 mL/min/kg
Compound: C[S@@+]([O-])[C@@H]1CC[C@@H]2CN1C(=O)N2O[C@H](F)C(=O)[O-].[Na+]
MPC [1]: 4 µg/mL | MPC [2]: 0.125 µg/mL | MPC [7]: 1 µg/mL | MPC [8]: 2 µg/mL | MPC [12]: 2 µg/mL | MPC [13]: 2 µg/mL

Source: ChEMBL document CHEMBL5236549, “Discovery of 2-Sulfinyl-Diazabicyclooctane Derivatives, Potential Oral β-Lactamase Inhibitors for Infections Caused by Serine β-Lactamase-Producing Enterobacterales” (J Med Chem, 2021)
